We go through five compounds from publication PMC4404408 (Journal of acquired immune deficiency syndromes (1999), 2014).

SMILES strings stand for the structures. Values joined by “and” are separate entries in the source; they are usually repeats but may differ in a detail not shown here. Equal values may be shown once. Read-outs that look alike come from different tables or passages of the source.

The conditions of data set [1]: human, in vivo.
Data set [2] can be described thus: Phase I open-label drug interaction PK study, arm B.
Data set [3] is described as follows: Phase I open-label drug interaction PK study, arm A. The note with it: for Cmax: in vivo.
For data set [4] the following is noted: human, in vivo. This is another data set of the same source.
The conditions of data set [5]: cited from earlier work.
A short description of data set [6]: Fasting lipid profile, calculated LDL-C. It is filed as in vivo, healthy adult HIV-1 seronegative volunteers. An outline of the steps:
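Healthy HIV-seronegative volunteers aged 18–60 (BMI 18–25, ≥50 kg) took pitavastatin with observed dosing on day 4. They then took EFV 600 mg (arm A, night) or DRV/ritonavir 800/100 mg (arm B, morning) on days 5–14, plus pitavastatin 2 mg on days 15–18. Fasting serum total cholesterol, triglycerides and HDL were measured enzymatically on days 0, 4, 14 and 18, and LDL-C was calculated by the Friedewald equation.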

The mark [7] stands for this setting: coadministered with pitavastatin vs DRV/r alone, nonsignificant.
Where [8] appears, read: pitavastatin 4 mg daily with DRV/r 800/100 mg, healthy volunteers.
Setting [9] is: pitavastatin 4 mg once daily and lopinavir/r 400/100 mg twice a day, healthy volunteers.

For `O=C1C[C@H](O)C[C@@H](/C=C/c2c(C3CC3)nc3ccccc3c2-c2ccc(F)cc2)O1` [pitavastatin lactone], in data set [1], the “Pitavastatin lactone median Tmax” value was 2.0 h.
With `CC(C)CN(C[C@@H](O)[C@H](Cc1ccccc1)NC(=O)O[C@H]1CO[C@H]2OCC[C@H]21)S(=O)(=O)c1ccc(N)cc1` [DRV, darunavir], in data set [2] (setting [7]), the “Increase in DRV mean AUC0-τ” value is 8% and < 10%; the “Increase in DRV mean Cmax” value was 3% and < 10%. Moreover, the “DRV mean plasma concentrations, alone vs coadministered” value in data set [2] (with pitavastatin, Fig. 3B) was “remained similar”.
As to `O=C1Nc2ccc(Cl)cc2[C@@](C#CC2CC2)(C(F)(F)F)O1` [EFV, efavirenz], the “EFV AUC0-τ, geometric mean” value in data set [3] (EFV 600 mg with pitavastatin 2 mg, day 18, N=14) amounted to 44400 ng·h/mL. Also, in data set [3] (EFV only, day 14, N=14), the “EFV Tmax, median (IQR)” value is recorded as 2.0 (0.9 to 3.0) h. Also, the Cmax in data set [3] (human) worked out at 3720 ng/mL. This compound gave a Cmax in data set [3] (human, 600 mg) of 4150 ng/mL. Moreover, the AUC in data set [3] (human, plasma, oral, 600 mg) turned out to be 49500 ng·h/mL. In addition, in data set [3] (human, plasma, oral, EFV Tmax, median (IQR), EFV with pitavastatin, day 18, N=14), the time to peak (Tmax) amounted to 1.5 h. For the same compound, in data set [4], the “EFV AUC0-τ geometric mean ratio (90% CI)” value was 0.90 (0.75 to 1.06) and the “EFV mean plasma concentrations, alone vs coadministered” value is “remained similar throughout the entire 24-hour PK period”.
As for `CC[C@H](C)C(=O)O[C@H]1C[C@H](O)C=C2C=C[C@H](C)[C@H](CC[C@@H](O)C[C@@H](O)CC(=O)O)[C@H]21` [pravastatin], the “Decrease of statin AUC by EFV” value in data set [5] (coadministered with EFV) is reported as 40%. The entries for the “Increase of pravastatin AUC” value in data set [5] (coadministration with lopinavir/ritonavir) and in data set [5] (in the presence of DRV/r) were 33% and 81%, respectively. Besides, the “Reduction of pravastatin exposure” value in data set [5] (combined with nelfinavir or saquinavir) is “about 50%”.
For the compound `O=C(O)C[C@H](O)C[C@H](O)/C=C/c1c(C2CC2)nc2ccccc2c1-c1ccc(F)cc1` [Pitavastatin, pitavastatin], the “Pitavastatin Tmax, median (IQR)” value in data set [4] is reported as 2.0 (0.9 to 3.0) h. Also, the “Change in mean LDL” value in data set [6] (day 0-4, pitavastatin only, arms A and B) is recorded as “decreased”. Besides, the “Change in mean LDL” value in data set [6] (day 14 to day 18, pitavastatin and either EFV or DRV/r) is “decreased”. In addition, the “Pitavastatin mean plasma concentrations, alone vs coadministered” value in data set [2] (with DRV/r, 24-hour PK period, Fig. 3A) is “similar”. Further, in data set [5] (combined with ritonavir-boosted atazanavir), the “Increase in pitavastatin AUC” value was 31%. The “Safety of concomitant administration” value in data set [5] (lopinavir/ritonavir in combination with pitavastatin) is “safe and well tolerated”. In data set [5] (setting [8]), the “Change in pitavastatin Cmax” value is listed as “minimal or no change” and the “Reduction in pitavastatin AUC0-τ” value is listed as 26%. In addition, in data set [5] (setting [9]), the “Change of pitavastatin Cmax” value is reported as “unaffected” and the “Reduction of pitavastatin AUC” value was ~ 20%.

The Cmax is the highest concentration seen after dosing. A word on the AUC: it is the area under the concentration-time curve, a measure of exposure. What is called Tmax is the time at which the peak concentration occurs.
